Values joined by “and” are separate entries in the source; they are usually repeats but may differ in a detail not shown here. Equal values may be shown once.
What was measured:
[1] = test system: UACC-257; experiment: Cytotoxicity against human UACC257 cells assessed as cell growth at 0.001 uM after 48 hrs by sulforhodamine B assay; format: functional; settings: UACC-257, 48 h, read-out: Activity
[2] = test system: SK-MEL-5; experiment: Cytotoxicity against human SK-MEL-5 cells assessed as cell growth at 1 uM after 48 hrs by sulforhodamine B assay; format: functional; settings: SK-MEL-5, 48 h, read-out: Activity
[3] = test system: 786-0; experiment: Cytotoxicity against human 786-0 cells assessed as cell growth at 100 nM after 48 hrs by sulforhodamine B assay; format: functional; settings: 786-0, 48 h, read-out: Activity
Method in brief: (§1)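 Cells grown in RPMI 1640 with 5% FBS and 2 mM L-glutamine, seeded at 5,000–40,000 cells/well by doubling time. Time-zero plates TCA-fixed after 24 h. Five concentrations (10-fold or half-log dilutions from DMSO stock) added; 48 h at 37 °C, 5% CO2. Cold TCA fixation (final 10%, 60 min, 4 °C), 0.4% SRB stain, dye solubilized in 10 mM trizma base, A515.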

[4] = test system: NCI-H23; experiment: Growth inhibition of human NCI-H23 cells after 48 hrs by sulforhodamine B assay; format: functional, cell-based; settings: NCI-H23, 48 h; for CC50: read-out: LC50 (the source's name)
Method in brief: (§2)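 Cells grown in RPMI 1640 with 5% FBS and 2 mM L-glutamine, seeded at 5,000–40,000 cells/well according to doubling time. After 24 h, time-zero plates are TCA-fixed. Five concentrations (10-fold or ½log dilutions, DMSO stocks) are applied for 48 h at 37 °C, 5% CO₂. Cells are TCA-fixed, SRB-stained and read at 515 nm. IC₅₀ is taken from [(Ti−Tz)/(C−Tz)]×100 = 50.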

[5] = test system: SNB-19; experiment: Cytotoxicity against human SNB19 cells assessed as cell growth at 10 uM after 48 hrs by sulforhodamine B assay; format: functional; settings: SNB-19, 48 h, read-out: Activity
[6] = test system: MDA-MB-231; experiment: Growth inhibition of human MDA-MB-231 cells after 48 hrs by sulforhodamine B assay; format: functional, cell-based; settings: MDA-MB-231, 48 h; method in brief: as §2
[7] = test system: U-251; experiment: Cytotoxicity against human U251 cells assessed as cell growth at 100 nM after 48 hrs by sulforhodamine B assay; format: functional; settings: U-251, 48 h, read-out: Activity
[8] = test system: NCI-H322M; experiment: Cytotoxicity against human NCI-H322M cells assessed as cell growth at 0.01 uM after 48 hrs by sulforhodamine B assay; format: functional; settings: read-out: Activity
[9] = test system: SW-620; experiment: Cytotoxicity against human SW620 cells assessed as cell growth at 1 uM after 48 hrs by sulforhodamine B assay; format: functional; settings: SW-620, 48 h, read-out: Activity
[10] = test system: SK-MEL-2; experiment: Cytotoxicity against human SK-MEL-2 cells assessed as cell growth at 100 nM after 48 hrs by sulforhodamine B assay; format: functional; settings: SK-MEL-2, 48 h, read-out: Activity
[11] = test system: UACC-257; experiment: Cytotoxicity against human UACC257 cells assessed as cell growth at 100 nM after 48 hrs by sulforhodamine B assay; format: functional; settings: UACC-257, 48 h, read-out: Activity
[12] = test system: NCI-H522; experiment: Growth inhibition of human NCI-H522 cells after 48 hrs by sulforhodamine B assay; format: functional, cell-based; settings: NCI-H522, 48 h; for CC50: read-out: LC50 (the source's name); method in brief: as §2
[13] = test system: SK-OV-3; experiment: Cytotoxicity against human SKOV3 cells assessed as cell growth at 100 nM after 48 hrs by sulforhodamine B assay; format: functional; settings: SK-OV-3, 48 h, read-out: Activity
[14] = test system: A498; experiment: Cytotoxicity against human A498 cells assessed as cell growth at 0.001 uM after 48 hrs by sulforhodamine B assay; format: functional; settings: A498, 48 h, read-out: Activity; method in brief: as §1
[15] = test system: HL-60(TB); experiment: Cytotoxicity against human HL-60(TB) cells assessed as cell growth at 0.001 uM after 48 hrs by sulforhodamine B assay; format: functional; settings: HL-60, 48 h, read-out: Activity
Method in brief: (§3)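 Five-concentration HL-60(TB) test in RPMI 1640 with 5% FBS and 2 mM L-glutamine. Cells are plated at 5,000–40,000/well and a TCA-fixed time-zero plate is read at drug addition after 24 h. Drug is dissolved in DMSO and given as five 10-fold or ½log dilutions for 48 h at 37 °C, 5% CO2. Settled cells are fixed with TCA, stained with SRB and read at 515 nm.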

[16] = test system: SK-MEL-2; experiment: Cytotoxicity against human SK-MEL-2 cells assessed as cell growth at 1 uM after 48 hrs by sulforhodamine B assay; format: functional; settings: SK-MEL-2, 48 h, read-out: Activity
[17] = test system: MOLT-4; experiment: Cytotoxicity against human MOLT4 cells assessed as cell growth at 0.01 uM after 48 hrs by sulforhodamine B assay; format: functional; settings: MOLT-4, 48 h, read-out: Activity
[18] = test system: SNB-75; experiment: Growth inhibition of human SNB75 cells after 48 hrs by sulforhodamine B assay; format: functional, cell-based; settings: for CC50: read-out: LC50 (the source's name); method in brief: as §2
[19] = test system: NCI-H522; experiment: Cytotoxicity against human NCI-H522 cells assessed as cell growth at 0.001 uM after 48 hrs by sulforhodamine B assay; format: functional; settings: NCI-H522, 48 h, read-out: Activity
[20] = test system: SNB-19; experiment: Growth inhibition of human SNB19 cells after 48 hrs by sulforhodamine B assay; format: functional, cell-based; settings: SNB-19, 48 h; for CC50: read-out: LC50 (the source's name); method in brief: as §2
[21] = test system: HCT-116; experiment: Cytotoxicity against human HCT116 cells assessed as cell growth at 0.01 uM after 48 hrs by sulforhodamine B assay; format: functional; settings: HCT-116, 48 h, read-out: Activity
[22] = test system: OVCAR-3; experiment: Growth inhibition of human OVCAR-3 cells after 48 hrs by sulforhodamine B assay; format: functional, cell-based; settings: OVCAR-3, 48 h; for CC50: read-out: LC50 (the source's name); method in brief: as §2
[23] = test system: KM12; experiment: Cytotoxicity against human KM12 cells assessed as cell growth at 0.01 uM after 48 hrs by sulforhodamine B assay; format: functional; settings: KM12, 48 h, read-out: Activity
[24] = test system: Malme-3M; experiment: Cytotoxicity against human MALME-3M cells assessed as cell growth at 0.001 uM after 48 hrs by sulforhodamine B assay; format: functional; settings: read-out: Activity
[25] = test system: T47D; experiment: Cytotoxicity against human T47D cells assessed as cell growth at 0.001 uM after 48 hrs by sulforhodamine B assay; format: functional; settings: read-out: Activity
[26] = test system: HL-60(TB); experiment: Cytotoxicity against human HL-60(TB) cells assessed as cell growth at 0.01 uM after 48 hrs by sulforhodamine B assay; format: functional; settings: HL-60, 48 h, read-out: Activity; method in brief: as §3
[27] = test system: SK-OV-3; experiment: Cytotoxicity against human SKOV3 cells assessed as cell growth at 0.001 uM after 48 hrs by sulforhodamine B assay; format: functional; settings: SK-OV-3, 48 h, read-out: Activity
[28] = test system: MDA-MB-435; experiment: Growth inhibition of human MDA-MB-435 cells after 48 hrs by sulforhodamine B assay; format: functional, cell-based; settings: MDA-MB-435, 48 h; for CC50: read-out: LC50 (the source's name); method in brief: as §2
[29] = test system: OVCAR-3; experiment: Cytotoxicity against human OVCAR-3 cells assessed as cell growth at 100 nM after 48 hrs by sulforhodamine B assay; format: functional; settings: OVCAR-3, 48 h, read-out: Activity

## CC(=O)Nc1cccc(-c2ccc(-c3ccnc(NC(=O)Nc4cc(C(F)(F)F)cc(C(F)(F)F)c4)n3)cn2)c1.Cl
[1]
  growth at 0.001 µM: 94%
[2]
  growth at 1 µM: 100%
[3]
  growth at 0.1 µM: 62%
[4]
  GI50: 2.24 µM
  IC50: 2.24 µM
  TGI: 6.94 µM
  CC50: 43.8 µM
[5]
  growth at 10 µM: -88%
[6]
  GI50: 3.72 µM
  IC50: 3.72 µM
  LC50: 62 µM
  TGI: 19.7 µM
[7]
  growth at 0.1 µM: 85%
[8]
  growth at 0.01 µM: 88%
[9]
  growth at 1 µM: -33%
[10]
  growth at 0.1 µM: 96%
[11]
  growth at 0.1 µM: 78%
[12]
  GI50: 1.71 µM
  IC50: 1.71 µM
  TGI: 5.85 µM
  CC50: 35.3 µM
[13]
  growth at 0.1 µM: 94%
[14]
  growth at 0.001 µM: 95%
[15]
  growth at 0.001 µM: 95%
[16]
  growth at 1 µM: 35%
[17]
  growth at 0.01 µM: 90%
[18]; Homo sapiens, SNB-75, 48 h
  GI50: 10.9 µM
  IC50: 10.9 µM
  TGI: 30.5 µM
  CC50: 85.8 µM
[19]
  growth at 0.001 µM: 86%
[20]
  GI50: 4.57 µM
  IC50: 4.57 µM
  TGI: 17.8 µM
  CC50: 47.4 µM
[21]
  growth at 0.01 µM: 85%
[22]
  GI50: 1.85 µM
  IC50: 1.85 µM
  TGI: 4.23 µM
  CC50: 9.69 µM
[23]
  growth at 0.01 µM: 99%
[24]
  growth at 0.001 µM: 92%
[25]
  growth at 0.001 µM: 89%
[26]
  growth at 0.01 µM: 90%
[27]
  growth at 0.001 µM: 103%
[28]
  GI50: 2.31 µM
  IC50: 2.31 µM
  TGI: 6.8 µM
  CC50: > 100 µM
[29]
  growth at 0.1 µM: 67%

## CC(=O)c1ccccc1-c1ccc(-c2ccnc(NC(=O)Nc3cc(N4CCOCC4)cc(C(F)(F)F)c3)n2)cn1
[1]
  growth at 0.001 µM: 89%
[2]
  growth at 1 µM: 33%
[3]
  growth at 0.1 µM: 98%
[4]
  GI50: 2.95 µM
  IC50: > 100 µM
  TGI: > 100 µM
  CC50: > 100 µM
[5]
  growth at 10 µM: 26%
[6]
  IC50: 3.1 µM
  LC50: > 100 µM
  TGI: > 100 µM
[7]
  growth at 0.1 µM: 93%
[8]
  growth at 0.01 µM: 108%
[9]
  growth at 1 µM: 84%
[10]
  growth at 0.1 µM: 102%
[11]
  growth at 0.1 µM: 83%
[12]
  GI50: > 100 µM
  IC50: 63.2 µM
  TGI: > 100 µM
  CC50: > 100 µM
[13]
  growth at 0.1 µM: 118%
[14]
  growth at 0.001 µM: 85%
[15]
  growth at 0.001 µM: 92%
[16]
  growth at 1 µM: 65%
[17]
  growth at 0.01 µM: 76%
[18]
  TGI: 100 µM and 27.5 µM
[18]; Homo sapiens, SNB-75, 48 h
  GI50: 38.7 µM
  IC50: 5.35 µM
  CC50: > 100 µM
[19]
  growth at 0.001 µM: 91%
[20]
  GI50: 9.04 µM
  IC50: 38.7 µM
  TGI: > 100 µM
  CC50: > 100 µM
[21]
  growth at 0.01 µM: 95%
[22]
  GI50: 6.18 µM
  IC50: > 100 µM
  TGI: > 100 µM
  CC50: > 100 µM
[23]
  growth at 0.01 µM: 98%
[24]
  growth at 0.001 µM: 94%
[25]
  growth at 0.001 µM: 106%
[26]
  growth at 0.01 µM: 87%
[27]
  growth at 0.001 µM: 111%
[28]
  GI50: > 100 µM
  IC50: > 100 µM
  TGI: > 100 µM
  CC50: > 100 µM
[29]
  growth at 0.1 µM: 109%

— ChEMBL document CHEMBL1165943, “Design and synthesis of new anticancer pyrimidines with multiple-kinase inhibitory effect” (Bioorg Med Chem, 2010)
